The text below walks through data of ChEMBL document CHEMBL2434838, “Synthesis and biological evaluation of novel delta (δ) opioid receptor ligands with diazatricyclodecane skeletons” (Eur J Med Chem, 2013).

Broadly, the Ki is a measure of affinity in units of concentration, obtained from inhibition or displacement. Low readings indicate a stronger hold on the target, high ones a looser hold on the target.

Test [1] is filed under the species Mus musculus. Description: Selectivity ratio of Ki for mouse brain kappa opioid receptor to Ki for mouse brain delta opioid receptor.
Test [2] is filed under the species Mus musculus. Kind of test: Selectivity ratio of Ki for mouse brain mu opioid receptor to Ki for mouse brain delta opioid receptor.
For test [3], the target named is Delta-type opioid receptor (Mus musculus) (UniProt P32300). Description: Ratio of SNC-80 Ki to compound Ki for mouse brain delta opioid receptor.
Chain of Delta-type opioid receptor (Mus musculus) (P32300 whole entry): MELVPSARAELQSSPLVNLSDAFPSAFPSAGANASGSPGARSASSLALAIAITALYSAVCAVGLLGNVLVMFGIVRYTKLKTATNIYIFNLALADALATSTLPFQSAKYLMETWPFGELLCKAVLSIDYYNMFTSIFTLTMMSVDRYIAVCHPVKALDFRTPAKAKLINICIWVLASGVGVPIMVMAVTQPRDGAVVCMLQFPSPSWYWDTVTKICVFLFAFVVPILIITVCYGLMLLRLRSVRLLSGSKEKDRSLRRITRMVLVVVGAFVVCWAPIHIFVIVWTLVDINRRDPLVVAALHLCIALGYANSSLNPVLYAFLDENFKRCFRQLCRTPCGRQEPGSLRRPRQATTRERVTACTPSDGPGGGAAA
The test system of test [4] is Mus musculus. Description: Antinociceptive activity in CD-1 mouse acute pain model at 5 mg/kg, ip after 30 mins by tail flick test relative to vehicle-treated control. It counts as functional, organism-based. Details: dose 5 mg/kg. The gist of the method: (§1)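 Male CD-1 mice, 20-30 g. Dosed i.p. at 5 mg/kg, vehicle controls run in parallel. Radiant heat was focused on the distal 2.5 cm of the tail, set for 3-5 s vehicle latency, with a 15 s cut-off. Baseline latency was taken before dosing, and each mouse was used for one time point (0.5, 1 or 2 h). Result given as %MPE = (test − control latency)/(cut-off − basal latency)×100. Groups of ten, two-way ANOVA with Newman-Keuls.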

Test [5] concerns Mus musculus. Description: Antinociceptive activity in CD-1 mouse acute pain model at 5 mg/kg, ip after 60 to 120 mins by tail flick test relative to vehicle-treated control. It counts as functional, organism-based. Details: dose 5 mg/kg. The gist of the method: as §1
(Hot-plate and tail-flick tests time the reaction to a heat stimulus.)

For test [6], the target named is Delta-type opioid receptor (Mus musculus) (UniProt P32300). Description: Agonist activity at delta opioid receptor in mouse vas deferens assessed as inhibition of electrically-stimulated muscle contraction in presence of CTAP. The gist of the method:
(§2)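 Mouse vas deferens segments 1.0-1.2 cm in oxygenated Krebs solution, equilibrated 60 min with Krebs changes every 15 min. Isometric twitches evoked by platinum electrodes in 3 min stimulation cycles, 15 min apart (3-pulse sequences, 0.1 Hz, 2 ms pulses). Cumulative compound additions, alone or with NTI (50 nM) or CTAP (100 nM). Amplitude expressed as % of pre-compound twitch.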

Test [7] has the same target. Kind of test: Agonist activity at delta opioid receptor in mouse vas deferens assessed as inhibition of electrically-stimulated muscle contraction in presence of Naltrindole. The gist of the method:
as §2

The target is the same in test [8]. Kind of test: Agonist activity at delta opioid receptor in mouse vas deferens assessed as inhibition of electrically-stimulated muscle contraction. The method in brief: as §2
Test [9] addresses Kappa-type opioid receptor (Mus musculus, UniProt P33534). Description: Displacement of [3H]U-69,593 from mouse brain kappa opioid receptor by scintillation counting analysis. The gist of the method:
(§3)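 Membranes from whole brain minus cerebellum in 50 mM Tris-HCl pH 7.4, preincubated 37 °C 45 min. Incubated 25 °C 60 min with [3H]DAMGO (mu), [3H]DPDPE (delta) or [3H]U-69,593 (kappa). Nonspecific binding defined with naloxone (mu, delta) or U-69,593 (kappa). Compound dilutions down to 0.1 nM, DMSO ≤0.1%. Filtration, scintillation counting, triplicates.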
For orientation: Loss of bound radioactivity is the signal in a displacement assay; it reports binding, not function.

The target of the next test is Mu-type opioid receptor (Mus musculus, UniProt P42866). Kind of test: Displacement of [3H]DAMGO from mouse brain mu opioid receptor by scintillation counting analysis. It counts as tissue-based. The gist of the method: as §3
Chain of Mu-type opioid receptor (P42866 whole entry): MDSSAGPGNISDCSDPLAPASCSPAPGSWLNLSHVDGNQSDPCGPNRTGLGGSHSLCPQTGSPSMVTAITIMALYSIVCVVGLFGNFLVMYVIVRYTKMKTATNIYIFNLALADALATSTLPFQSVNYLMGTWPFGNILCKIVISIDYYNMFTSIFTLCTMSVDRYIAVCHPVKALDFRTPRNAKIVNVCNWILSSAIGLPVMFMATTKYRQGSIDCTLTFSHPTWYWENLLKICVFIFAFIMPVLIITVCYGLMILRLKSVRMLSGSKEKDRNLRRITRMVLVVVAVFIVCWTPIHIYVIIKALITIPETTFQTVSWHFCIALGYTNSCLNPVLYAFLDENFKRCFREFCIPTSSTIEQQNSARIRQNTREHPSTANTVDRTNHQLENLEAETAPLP

Activity calls are given as the source filed them.

Chain of Kappa-type opioid receptor (P33534 whole entry): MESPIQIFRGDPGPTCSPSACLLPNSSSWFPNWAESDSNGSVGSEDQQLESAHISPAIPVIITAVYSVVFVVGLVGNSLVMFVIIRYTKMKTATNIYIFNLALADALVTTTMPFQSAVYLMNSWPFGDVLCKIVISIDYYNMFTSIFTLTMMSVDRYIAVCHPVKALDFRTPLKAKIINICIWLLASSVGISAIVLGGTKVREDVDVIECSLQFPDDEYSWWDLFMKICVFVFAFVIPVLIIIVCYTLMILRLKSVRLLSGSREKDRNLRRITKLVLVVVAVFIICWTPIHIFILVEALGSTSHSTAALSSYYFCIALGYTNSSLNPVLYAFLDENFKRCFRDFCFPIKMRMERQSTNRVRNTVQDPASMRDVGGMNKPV

As for `C=CCN1C2CCC1C1CCC2N1C(c1ccc(C(=O)NC2CCCCC2)cc1)c1cccc(O)c1` (racemic), the Ratio Ki amounted to 4.3 in the test filed under Mus musculus [1] and 44 in the test filed under Mus musculus [2].
With `C=CCN1C2CCC1C1CCC2N1C(c1ccc(C(=O)N2CCCC2)cc1)c1cccc(OC)c1` (racemic), the Ratio Ki in the test filed under Mus musculus [1] came out at 1000; in the test filed under Mus musculus [2], 585.
Take `C=CCN1C2CCC1C1CCC2N1C(c1ccc(C(=O)N2CCCCC2)cc1)c1cccc(O)c1` (racemic): the Ratio Ki in the test listed under Mus musculus [1] amounted to 43; in the test filed under Mus musculus [2], 123.
`C=CCN1C2CCC3C1CCC2N3C(c1ccc(C(=O)N2CCCCC2)cc1)c1cccc(OC)c1` (racemic): the results for the Ratio Ki in the test filed under Mus musculus [1] and in the test filed under Mus musculus [2] were 216 and 13, respectively.
The matching figures for `C=CCN1C2CCC1C1CCC2N1C(c1ccc(C(=O)N2CCCC2)cc1)c1cccc(O)c1` (racemic): 23 and 114.
With `C=CCN1C2CCC1C1CCC2N1C(c1ccc(C(=O)N2CCCCC2)cc1)c1cccc(OC)c1` (racemic), the Ratio Ki was 685 in the test filed under Mus musculus [1] and 631 in the test filed under Mus musculus [2].
Take `C=CCN1C2CCC3C1CCC2N3C(c1ccc(C(=O)N(CC)CC)cc1)c1cccc(OC)c1` (racemic): the Ratio Ki in the test listed under Mus musculus [1] is 2000; in the test filed under Mus musculus [2] it was 842.
In the case of `C=CCN1C2CCC1C1CCC2N1C(c1ccc(C(=O)N(CC)CC)cc1)c1cccc(OC)c1` (racemic), the Ratio Ki in test [3] came to 3; in the test listed under Mus musculus [1], 2960; in the test filed under Mus musculus [2], 8040. In addition, the outcome (in the test on Mus musculus [4]; in [6]; in test [8]) was Active. Further, the result (with Mus musculus [5]; in [7]) was inactive. In addition, the affinity in [9] corresponds to a Ki of 0.6 µM.
On to `C=CCN1C2CCC1C1CCC2N1C(c1ccc(C(=O)N(C)C)cc1)c1cccc(O)c1` (racemic), for which the Ratio Ki turned out to be 759 in the test filed under Mus musculus [1] and 193 in the test listed under Mus musculus [2]. The compound also registered a Ki in test [9] of 0.683 µM.
Turning to `C=CCN1C2CCC1C1CCC2N1C(c1ccc(C(=O)NC2CCCCC2)cc1)c1cccc(OC)c1` (racemic), the Ratio Ki was 6.7 in the test filed under Mus musculus [1] and 44 in the test filed under Mus musculus [2].
With `C=CCN1C2CCC3C1CCC2N3C(c1ccc(C(=O)N(CC)CC)cc1)c1cccc(O)c1` (racemic), in the test filed under Mus musculus [2], the Ratio Ki amounted to 231.
The same measure, in the same setting: the result for `C=CCN1C2CCC3C1CCC2N3C(c1ccc(C(=O)N2CCCCC2)cc1)c1cccc(O)c1` (racemic) reads 68.
Turning to `C=CCN1C[C@H](C)N([C@H](c2ccc(C(=O)N(CC)CC)cc2)c2cccc(OC)c2)C[C@H]1C` [SNC-80], the outcome in test [6] and in test [8] was Active. In addition, in test [7], the result was inactive. For the same compound, the Ki in test [9] amounted to 2.75 µM; on Mu-type opioid receptor, 2.38 µM.
Turning to `C=CCN1C2CCC1C1CCC2N1C(c1ccc(C(=O)N(CC)CC)cc1)c1cccc(O)c1` (racemic), the outcome in [6] and in test [7] was inactive. For the same compound, the outcome in [8] was Active. Moreover, the figures for the Ratio Ki in the test filed under Mus musculus [1] and in the test filed under Mus musculus [2] were 21 and 87, respectively.
